Source: ChEMBL document CHEMBL3804796, “Discovery of Novel 3,3-Disubstituted Piperidines as Orally Bioavailable, Potent, and Efficacious HDM2-p53 Inhibitors” (ACS Med Chem Lett, 2016)
Active and inactive are the calls of the source. No cut-off for these calls is given here.

How the values were obtained:
Cytochrome P450 1A2 = Cytochrome P450 1A2 (Homo sapiens, UniProt P05177); assay: Inhibition of CYP1A2 (unknown origin); format: ADME
HCT-116 = assay: Selectivity ratio of IC50 for human SK-UT-1 cells harboring mutant p53 to IC50 for human HCT116 cells expressing wild type p53; format: functional
Method in brief: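 Ratio of two IC50s, each from a 72 h CellTiter-Glo viability assay. p53 coding-region status was confirmed by direct sequencing. The ratio is p53-mutant (SK-UT-1) or p53-null (H1299) IC50 divided by wild-type p53 (SJSA-1 or HCT116) IC50.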

A498 = assay: Antiproliferative activity against human A498 cells expressing wild type p53 after 72 hrs by CellTitre-Glo assay; format: functional, cell-based
Method in brief: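 Cell lines exposed to compound for 72 h; viability read by CellTiter-Glo and IC50 derived. p53 coding-region mutation status of each line established by direct sequencing.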

Cytochrome P450 2C8 = Cytochrome P450 2C8 (Homo sapiens, UniProt P10632); assay: Inhibition of CYP2C8 (unknown origin); format: ADME
Sequence of Cytochrome P450 2C8 (P10632 whole entry): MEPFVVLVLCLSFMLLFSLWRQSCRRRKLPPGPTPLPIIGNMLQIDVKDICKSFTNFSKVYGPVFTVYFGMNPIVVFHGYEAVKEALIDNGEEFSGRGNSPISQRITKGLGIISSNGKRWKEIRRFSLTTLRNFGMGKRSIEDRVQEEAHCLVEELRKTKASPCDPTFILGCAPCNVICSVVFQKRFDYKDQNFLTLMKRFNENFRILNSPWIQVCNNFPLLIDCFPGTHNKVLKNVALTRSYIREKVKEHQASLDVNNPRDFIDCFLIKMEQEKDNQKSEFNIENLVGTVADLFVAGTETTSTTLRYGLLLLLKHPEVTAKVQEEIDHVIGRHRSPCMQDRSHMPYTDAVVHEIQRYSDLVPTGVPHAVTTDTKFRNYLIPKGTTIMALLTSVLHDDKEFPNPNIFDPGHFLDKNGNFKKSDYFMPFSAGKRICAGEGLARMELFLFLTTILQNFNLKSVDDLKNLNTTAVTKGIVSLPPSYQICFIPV

Sequence of Cytochrome P450 1A2 (P05177 whole entry): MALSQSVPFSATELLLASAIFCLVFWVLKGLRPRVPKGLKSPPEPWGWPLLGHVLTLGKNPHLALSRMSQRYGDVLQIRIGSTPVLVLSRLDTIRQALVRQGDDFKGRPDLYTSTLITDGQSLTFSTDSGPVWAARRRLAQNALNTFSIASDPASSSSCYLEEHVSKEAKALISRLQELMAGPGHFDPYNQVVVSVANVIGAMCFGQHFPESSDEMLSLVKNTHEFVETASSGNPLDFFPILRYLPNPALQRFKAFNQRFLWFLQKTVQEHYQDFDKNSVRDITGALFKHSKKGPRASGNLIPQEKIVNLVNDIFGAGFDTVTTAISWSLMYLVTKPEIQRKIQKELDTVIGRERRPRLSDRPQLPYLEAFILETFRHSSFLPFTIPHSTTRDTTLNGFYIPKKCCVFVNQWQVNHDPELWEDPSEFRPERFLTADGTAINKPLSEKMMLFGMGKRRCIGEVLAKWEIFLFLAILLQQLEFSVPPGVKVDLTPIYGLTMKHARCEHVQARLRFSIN

`CCC[C@H]1N(C(=O)c2cnccc2C(F)(F)F)CCC[C@@]1(Oc1csc(C(F)(F)F)c1)C(=O)N1CCN(c2ccccc2OCCCC(=O)O)CC1` was tested, and the IC50 (Cytochrome P450 1A2) was greater than 50 µM, the “Ratio IC50” value (HCT-116) was greater than 500 and the Activity (A498) was “Active”. For the same molecule, the IC50 (Cytochrome P450 2C8) was greater than 50 µM.
